Compounds with a hit are over-represented: about 4.9% of the library has one in this group of screens.
STAT1 act = increases IFN-gamma driven STAT1 reporter signal. NIH 3T3 STAT1-luciferase reporter, luminescence; 100% = IFN-gamma alone, no compound. actives 2.6% (n = 200,000). activation (% of control), % at 5.5 µM;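 active = activation above the screen-wide mean activation plus 3 SD, cut at about 130% in these data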;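 also: raw ratio to IFN-gamma control signal so 100% means no change and 0% no light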
STAT3 blocker = inhibitors of IL-6 induced STAT3 signaling; U3A cells, IL-6 STAT3-luciferase reporter, luminescence; host cell line lacks STAT1; actives 0.89% (n = 190,000); inhibition, % at 5.5 µM;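 active = inhibition above the mean inhibition across all screened compounds plus 3 SD, cut at about 44% in these data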;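 also: 0% = DMSO only wells and 100% = 100 µM nifuroxazide control wells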
STAT3 act = increases IL-6 driven STAT3 reporter signal; U3A cells, IL-6 STAT3-luciferase reporter, luminescence; 100% = signal with IL-6 EC80 alone; activation (% of control), % at 5.6 µM; actives 0.91% (n = 190,000); AID 871;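 active = activation above the screen-wide mean of compound activation plus 3 SD, cut at about 130% in these data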;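 also: 0% = background luminescence of wells with medium and substrate only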
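Test system: human U3A cells carrying STAT3-luciferase construct; control set: IL-6-only wells as 100% reference; timing: compound pre-incubation 1 h before IL-6, then 6 h stimulation at 37 °C; also added: IL-6 stimulus at 33 ng/mL final; evaluation: % activation versus median of IL-6-stimulated wells; detection: reporter luminescence signal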
STAT1 blocker = reduces IFN-gamma driven STAT1 reporter signal; actives 0.35% (n = 200,000); NIH 3T3 STAT1-luciferase reporter, luminescence; AID 920; inhibition, % at 5.5 µM;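 active = inhibition above a set limit, the mean inhibition across all tested compounds plus 3 SD, cut at about 34% in these data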;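 also: 0% = IFN-gamma with DMSO and 100% = IFN-gamma with 300 µM nifuroxazide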
NF-kB expr up = raises NF-kB expression in human neuronal cells | AID 1239 | fold change at 12.5 µM | NF-kB reporter expression; stronger effect = higher value | actives 1.6% (n = 190,000); in the data active = fold change above about 3.3
APP 5'UTR act = activates APP 5'UTR luciferase reporter | SH-SY5Y APP 5'UTR luciferase reporter, luminescence; zero percent = DMSO vehicle wells | activation, % at 2 µM | actives 1% (n = 190,000);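 active = activation above a set limit, based on mean plus 3 SD of controls, cut at about 140% in these data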
The depositor's hits bear a star; . = no result shown.

SMILES	STAT1 act	STAT3 blocker	STAT3 act	STAT1 blocker	NF-kB expr up	APP 5'UTR act
Cc1ccccc1CN(C)CC(=O)NC(C)CCc1ccccc1 (configuration not stated)	94.8	8.7	99.9	3.6	1.12	-6.1
CC(C)Oc1cc(O)c2c(=O)c(-c3ccc(O)cc3)coc2c1	128.4	17.2	85.4	-34.1	9.03*	164.2*
COc1ccc(-c2ccc(SCC(=O)Nc3nccs3)nn2)cc1OC	109.4	-42.1	135.0*	-9.3	1.16	23.1
CCOC(=O)c1noc(C)c1C(=O)Nc1nccs1	91.9	-6.2	106.5	8.6	5.95*	7.1
COC(=O)c1cc(-c2c(C)nn(-c3ccccc3)c2C)n[nH]1	95.3	10.3	94.5	12.0	5.94*	2.2
COC(c1ccccc1)c1nnc(CCC(=O)N(C)CCOc2ccccc2)o1 (configuration not stated)	134.6*	2.6	102.7	-37.3	2.25	34.5
CCOC(=O)C(=O)Nc1cccc(C(=O)OCC)c1	103.8	8.9	94.2	-4.3	0.96	13.5
Oc1ccc(Cl)cc1C1=NNC(c2cc(Br)cc3c2OCOC3)C1 (configuration not stated)	104.5	12.7	91.1	-6.6	1.26	11.2
Cc1nn(-c2ccccn2)c2c1-c1nc(N)ncc1CC2	134.0*	0.7	100.0	-37.6	1.66	44.7
O=C(NCc1cccs1)c1cc(-c2ccncc2)nc2ccc(Br)cc12	98.1	-0.7	104.7	-0.9	0.73	-4.8
CCOC(=O)c1c(C)[nH]c(C=Nc2ccccc2)c1O	105.2	11.6	89.6	-5.7	1.11	7.1
O=C(NC1CC1)C1=C[C@@H](C2CCCCC2)C[C@@H](OCc2ccc(CO)cc2)O1	95.9	.	.	5.9	0.95	8.5
COc1ccc(NC(=O)/C=C/c2ccccc2)cn1	141.4*	3.7	93.5	-45.5	2.85	85.2
O=C1c2ccccc2NC(c2ccco2)N1/N=C/c1ccco1 (configuration not stated)	109.3	5.1	100.5	-10.4	1.35	13.5
CCc1nn(CC(=O)Nc2ccc(Br)c(C)c2)c(=N)s1	99.1	10.8	98.4	1.2	0.72	-8.6
c1csc(-c2csc(-c3cccs3)n2)c1	127.9	-1.2	105.3	-30.7	2.05	53.2
CCCCCCCC[n+]1cccc2c3ccccc3ccc21	63.8	87.4*	28.5	37.9*	1.98	-19.6
COc1ccccc1NC(=O)c1ccc(-c2ccccc2[N+](=O)[O-])o1	149.7*	13.0	90.8	-55.8	1.9	45.7
CCOC(=O)Nc1ccc2c(C)cc(=O)oc2c1	109.5	10.4	94.3	-10.2	2.39	37.3
COc1ccc(-n2ncc3c(NCc4cccs4)ncnc32)cc1	150.1*	-15.1	116.9	-54.4	3.06	100.6
NC(=O)CSc1nnc(CCc2nc3ccccc3[nH]2)n1-c1ccccc1	100.2	-4.3	105.5	-3.7	.	3.5
N/C(=N\OC(=O)c1ccco1)c1ccccc1	143.4*	15.8	88.5	-49.7	2.2	141.6*
COC(=O)c1cnc(SCc2ccc(Cl)cc2)n1C	116.6	6.2	96.9	-18.6	1.77	226.9*
CC1=CC(C)(C)N(S(=O)(=O)c2ccc(C)cc2)c2cc(C)ccc21	112.6	-11.8	115.4	-13.8	4.37*	-95.9
CC(C)c1ccc(-c2nnn(CCC(=O)O)n2)cc1	56.8	78.0*	38.9	47.7*	0.39	-82.3
SMILES	STAT1 act	STAT3 blocker	STAT3 act	STAT1 blocker	NF-kB expr up	APP 5'UTR act
O=C(Nc1cccc(Cl)c1)c1cc(S(=O)(=O)NCCc2ccc(Cl)cc2)ccc1F	100.3	-12.8	106.7	-0.3	1	8.2
COCCCN=C1NN=C(c2cc(C)n(-c3ccccc3F)c2C)CS1	58.1	51.5*	58.0	44.8*	1.78	186.8*
Cc1ccc(-c2cc3ncc(C#N)c(N)n3n2)cc1	130.1*	15.9	90.5	-37.0	1	75.8
O=C(Nc1ccc(OC(F)F)c(Cl)c1)c1ccccn1	146.5*	24.0	82.9	-49.5	9.44*	138.9*
COc1ccc(Oc2c(C=O)c3ccccc3n2C)cc1	92.7	-3.2	107.2	7.9	1.13	-2.9
O=C(O)CCc1nn2c3ccccc3n(CC(=O)c3cccs3)c2nc1=O	97.1	-13.0	113.9	1.9	1.14	32.0
O=[N+]([O-])c1ccc(-c2cc(-c3ccc(Cl)cc3)n[nH]2)cc1	137.8*	26.3	83.4	-43.5	1.7	9.4
Fc1ccc(Nc2ccc(-c3ccc(F)cc3)nn2)cc1	139.3*	9.6	97.7	-44.7	2.67	81.0
CCN(CC)C(=S)SCC(=O)c1ccc(F)cc1	132.7*	-3.6	113.1	-36.3	2.09	77.2
COc1ccc2nc(NC(C)=O)sc2c1	138.6*	-2.3	103.0	-43.2	2.61	82.4
O=[N+]([O-])c1cccc(CSc2nc3ccccc3[nH]2)c1	103.1	6.6	90.5	-3.4	1.13	12.7
CCc1cccc(N=c2c([N+](=O)[O-])nn(-c3ccc(Cl)cc3)n2O)c1	99.7	-3.4	100.2	0.3	4.87*	10.3
CCC(=O)Nc1cc(C(=O)O)ccc1Sc1ccc(C)cc1	98.5	5.9	98.6	0.1	1	-7.2
O=S(=O)(Nc1ccccn1)c1ccc(Cl)c2ccccc12	98.5	-1.1	104.2	1.2	1.09	18.0
O=C1CCCC/C1=C/Nc1cccc(C(F)(F)F)c1	123.1	12.0	98.5	-27.3	1.32	-3.6
CCOc1ccc(/C=C/C(=O)Nc2cccc(C(C)=O)c2)cc1	135.5*	9.2	95.3	-40.2	1.52	24.6
COC(=O)C1=C(C)NC(=O)/C1=C\N(C)C	102.6	14.4	96.2	-4.7	1.35	12.8
NC(=O)c1nn(-c2ccccc2)nc1NC(=O)Cn1nnc(-c2ccccc2)n1	99.2	1.4	101.9	0.9	0.89	-4.7
O=C(COc1ccccc1Cl)Nc1ccc2c(c1)OCCO2	115.7	6.7	98.8	-17.1	2.78	189.5*
CC(C)CCNC(=O)c1ccc(-c2ccccc2)cc1	132.2*	-6.7	108.9	-37.3	2.87	54.9
Cc1cc(-c2ccc(C(=O)O)s2)cnc1N	128.9*	-12.5	109.7	-30.8	2.09	27.2
CCN=c1scc(C)n1/N=C/c1ccsc1	150.1*	6.2	95.4	-55.4	3.65*	97.4
COc1ccc(CN2CCNC(=O)C2CC(=O)N(C)Cc2ccon2)c(OC)c1 (configuration not stated)	104.8	-0.4	102.4	-7.1	1.64	-3.6
CC1=NNC(=O)C1C(c1ccccc1)C1C(=O)NN=C1C (configuration not stated)	110.3	8.4	99.2	-11.4	1.02	3.5

Screening results (PubChem)
